In the library only some 9.4% were active in any assay of this set; here they are far more common.
L major viab: reduces viability of Leishmania major promastigotes | resazurin fluorescence viability | inhibition, % at 10 µM | 200,000 tested, 9% active; in the data active = inhibition above about 50%;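 also: promastigotes grown with compound for 44 hours at 28 °C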
Mdm2 MdmX PPI: disrupts the human Mdm2-MdmX interaction; inhibition, % at 8 µM; SaOS-2 split-luciferase Mdm2/MdmX complementation, luminescence; 330,000 tested, 3% active;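 active = inhibition of at least 50% at 8 µM in the primary screen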
Target sequence (O15151 whole entry, looked up): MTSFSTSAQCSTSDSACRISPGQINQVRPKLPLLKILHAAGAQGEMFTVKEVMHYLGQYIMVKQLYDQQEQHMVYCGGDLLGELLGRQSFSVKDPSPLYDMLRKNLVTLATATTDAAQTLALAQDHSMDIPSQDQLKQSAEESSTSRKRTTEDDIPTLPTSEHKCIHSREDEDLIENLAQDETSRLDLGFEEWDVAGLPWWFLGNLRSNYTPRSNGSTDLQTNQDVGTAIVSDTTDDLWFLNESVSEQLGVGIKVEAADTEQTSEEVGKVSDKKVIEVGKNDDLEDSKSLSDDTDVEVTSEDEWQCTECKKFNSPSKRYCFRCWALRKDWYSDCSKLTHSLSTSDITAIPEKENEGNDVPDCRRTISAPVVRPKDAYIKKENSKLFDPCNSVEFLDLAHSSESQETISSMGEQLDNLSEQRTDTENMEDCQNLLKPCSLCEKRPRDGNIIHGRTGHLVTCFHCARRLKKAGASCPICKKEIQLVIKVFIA
Target sequence (Q00987 whole entry, looked up): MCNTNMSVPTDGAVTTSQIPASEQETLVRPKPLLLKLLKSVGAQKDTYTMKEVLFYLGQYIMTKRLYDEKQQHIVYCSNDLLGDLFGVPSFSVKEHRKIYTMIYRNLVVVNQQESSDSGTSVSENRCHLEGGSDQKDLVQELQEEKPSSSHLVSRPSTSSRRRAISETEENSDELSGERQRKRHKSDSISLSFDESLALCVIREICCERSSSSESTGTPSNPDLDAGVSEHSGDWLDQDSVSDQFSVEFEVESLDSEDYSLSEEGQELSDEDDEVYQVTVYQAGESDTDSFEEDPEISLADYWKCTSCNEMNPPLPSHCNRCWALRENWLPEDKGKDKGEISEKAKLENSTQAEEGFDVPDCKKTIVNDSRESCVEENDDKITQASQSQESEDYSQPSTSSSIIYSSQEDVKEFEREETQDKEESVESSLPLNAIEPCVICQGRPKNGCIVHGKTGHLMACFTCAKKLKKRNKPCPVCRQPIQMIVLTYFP
SKKanGAS inh: SKKanGAS growth inhibition | inhibition, % at 7.5 µM | 300,000 tested, 1.3% active | S. pyogenes SKKanGAS, kanamycin growth, BacTiter-Glo, 6 h;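 active = mean replicate score, as percent of positive control median, at least 50; inconclusive = mean below 50 but one replicate at or above 50; inactive = mean and every replicate below 50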;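 also: strain carries kanamycin resistance gene driven by streptokinase promoter and grows in 40 µg/ml kanamycin; loss of luminescence reflects streptokinase promoter inhibition or plain growth inhibition; 0% = median of DMSO wells and 100% = positive control at its reference dose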
CSC inhib: blocks cancer stem cells; cancer stem cell-like cells viability, luminescence; inhibition, % at 7.5 µM; 300,000 tested, 1.1% active; AID 2717; in the data active = inhibition above about 75%; inconclusive = no clear call, values can overlap the other calls; tested in HMLE shEcad cells
Beta apoptosis: beta cell apoptosis inhibition; INS-1E cytokine-induced death, ATP luminescence, 48 h; percent of positive-control rescue, neutral wells zero; protection from apoptosis, % (test concentration not listed); 300,000 tested, 0.8% active; AID 435005;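 active = Every replicate reaches about 75%, or at least half do and their mean reaches it too, limit read from the data; inconclusive = At least half of replicates reach the limit but their mean does not; inactive = Under half of replicates reach the limit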;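 also: 0% = cytokine-treated negative control wells and 100% = positive control rescue; higher means more ATP so stronger rescue from cytokine killing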
T cruzi repl: T. cruzi replication inhibition; T. cruzi beta-gal in NIH3T3, luminescence, 90 h; inhibition, % (no concentration beside the values); 300,000 tested, 1.4% active;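 active = mean inhibition across valid replicates above about 55%, limit read from the data; inconclusive = mean below that limit but half or more replicates reach it; inactive = mean below it, under half of replicates reach it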;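 also: signal also drops with host cell toxicity which is not excluded here; 0% = plate median of DMSO wells and 100% = zero luminescence signal; higher percent means less beta-gal luminescence so fewer parasites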
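Material: NIH/3T3 host cells with β-galactosidase reporter T. cruzi; Input: 5,000 host fibroblasts per well; Medium: DMEM, 2% fetal bovine serum; Compound: 50 nL DMSO compound solution per well; Schedule: 3 h host attachment, then at least 90 h co-culture; Detection: luminescent β-galactosidase signal after 60 min lysis.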
Active calls of the source: *.

What do the screens show for `CN1CCN(CC(O)COc2ccc(C34CC5CC(CC(C5)C3)C4)cc2)CC1` (stereo not given)?
L major viab: 100.4*

What do the screens show for `COc1ccc2[nH]c(-c3cccc(F)c3)cc(=O)c2c1`?
L major viab: 4.2; Mdm2 MdmX PPI: 49.1; SKKanGAS inh: 1.6; CSC inhib: 76.0*; Beta apoptosis: 19.8; T cruzi repl: -9.7

How did O=C(CN1C(=O)NC2(CCc3ccccc32)C1=O)c1ccc(F)c(F)c1 (stereo not given) do in these assays?
Mdm2 MdmX PPI: 0.3; SKKanGAS inh: 14.9; Beta apoptosis: 2.6; T cruzi repl: -16.3

Results for CC(C)NC(=O)N(C)C[C@@H]1Oc2ccc(NC(=O)CCN3CCOCC3)cc2CC(=O)N([C@@H](C)CO)C[C@@H]1C ?
Mdm2 MdmX PPI: -1.8; CSC inhib: 7.5; Beta apoptosis: 4.9

How did C/C(N)=C(/C#N)C(=O)COC(=O)c1cc(-c2cccc3ccccc23)nc2ccccc12 do in these assays?
L major viab: 30.4; Mdm2 MdmX PPI: 29.2; SKKanGAS inh: 62.0*; CSC inhib: -11.2; Beta apoptosis: 5.3; T cruzi repl: 31.7

Results for CN(Cc1c(F)cccc1Cl)C(=O)C1=CC=CN2CCS(=O)(=O)N=C12 ?
Mdm2 MdmX PPI: 10.1; CSC inhib: -10.0; Beta apoptosis: -4.6

Results for CCOC(=O)c1c(NC(C)=O)sc2c1CCC(C=NCCCN(CC)CC)=C2Sc1ccccc1 ?
L major viab: 33.4; Mdm2 MdmX PPI: 36.9; SKKanGAS inh: 14.4; CSC inhib: 61.1; T cruzi repl: 29.9

Results for CCN(CC)CCn1c(SCC(=O)NCCC2=CCCCC2)nc2c(sc3ccccc32)c1=O ?
L major viab: 67.9*; Mdm2 MdmX PPI: 28.5; SKKanGAS inh: 4.4; CSC inhib: 24.3; Beta apoptosis: -0.9; T cruzi repl: 60.3*

What do the screens show for `Cc1ccccc1C(=O)N1CCN(c2ccc(NC(=O)c3ccco3)cc2Cl)CC1`?
L major viab: 98.5*; Mdm2 MdmX PPI: 46.3; SKKanGAS inh: 5.0; CSC inhib: -7.7; Beta apoptosis: -6.5; T cruzi repl: 24.6

How did O=C(COC(=O)/C=C/c1nc2ccccc2s1)Nc1cccc(Cl)c1Cl do in these assays?
L major viab: 58.8*; Mdm2 MdmX PPI: -26.4; SKKanGAS inh: 1.8; CSC inhib: 4.7; Beta apoptosis: -9.5; T cruzi repl: -1.4

How did O=C(c1cc(-c2cccs2)nc2ccccc12)N1CCN(CCO)CC1 do in these assays?
Mdm2 MdmX PPI: 4.3

What do the screens show for `O=C(c1ccccc1F)N(Cc1ccc2c(c1)OCO2)Cc1cc2cc3c(cc2n2nnnc12)OCO3`?
L major viab: 87.5*; Mdm2 MdmX PPI: 6.5; SKKanGAS inh: -2.5; CSC inhib: -6.4; Beta apoptosis: 1.0; T cruzi repl: 28.3

What do the screens show for `Cc1ccc(C)c(NC(=S)N(CCc2nc3cc(C)c(C)cc3[nH]2)Cc2cccnc2)c1`?
L major viab: 3.3; Mdm2 MdmX PPI: 1.7; SKKanGAS inh: -1.8; CSC inhib: 14.3; Beta apoptosis: -11.5; T cruzi repl: 65.6*

Results for COc1ccc2nc(SCC(=O)N3CCCCC3)c(C#N)cc2c1 ?
L major viab: 58.2*; Mdm2 MdmX PPI: -22.4; SKKanGAS inh: -0.5; CSC inhib: -8.8; Beta apoptosis: 12.2; T cruzi repl: 16.4

How did COc1cc(SC)ccc1C(=O)Nc1c(Cl)cncc1Cl do in these assays?
L major viab: 95.4*; Mdm2 MdmX PPI: -27.3; SKKanGAS inh: -5.6; CSC inhib: -9.8; Beta apoptosis: -4.9; T cruzi repl: 22.2

Results for COc1ccc(-c2cc(C(=O)Nc3ccccc3SC)no2)cc1 ?
L major viab: -8.2; Mdm2 MdmX PPI: -13.0; SKKanGAS inh: -10.3; CSC inhib: 8.3; Beta apoptosis: 1.4; T cruzi repl: -18.4

How did COc1ccc(N=C2C(=O)N3c4c(cccc42)C(C)=CC3(C)C)cc1 do in these assays?
L major viab: 97.1*; Mdm2 MdmX PPI: 26.1; SKKanGAS inh: -2.3; CSC inhib: 49.9; Beta apoptosis: 2.5; T cruzi repl: 1.7

What do the screens show for `Cc1cccc(/C=C/c2onc(C)c2S(=O)(=O)N2CCC(C(=O)NC(C)C)CC2)c1`?
Mdm2 MdmX PPI: -3.5; SKKanGAS inh: 4.2; Beta apoptosis: 3.3; T cruzi repl: 4.3

How did CN(Cc1ccccc1F)C(=O)c1ccc2c(=O)n3c(nc2c1)CCC3 do in these assays?
Mdm2 MdmX PPI: 5.6; SKKanGAS inh: 7.2; CSC inhib: 2.9; Beta apoptosis: 3.1; T cruzi repl: -6.1

How did COc1ccc(NC(=O)c2cccc(-c3ccc(O)cc3)c2)cn1 do in these assays?
Mdm2 MdmX PPI: 37.2; SKKanGAS inh: 52.9*; CSC inhib: 85.6*; Beta apoptosis: 8.8; T cruzi repl: -3.2

How did CN(C)c1ccc(N=Cc2ccco2)cc1 do in these assays?
L major viab: 70.8*; Mdm2 MdmX PPI: -14.1; Beta apoptosis: 34.8

Results for CCN(CC)CCNCc1cc(Cl)c(OCC(=O)Nc2ccccc2)c(OC)c1 ?
L major viab: 23.1; Mdm2 MdmX PPI: 7.4; SKKanGAS inh: -4.3; CSC inhib: -1.0; Beta apoptosis: 0.2; T cruzi repl: 8.8

Results for O=C(Cn1c(=S)[nH]c2ccccc2c1=O)N1CCN(c2ccc(F)cc2)CC1 ?
L major viab: -10.2; Mdm2 MdmX PPI: 17.0; SKKanGAS inh: -3.8; CSC inhib: -7.3; Beta apoptosis: 2.4; T cruzi repl: -14.0

What do the screens show for `Cc1nnc2sc(SCC(=O)Nc3nccs3)nn2c1=O`?
L major viab: 92.0*; Mdm2 MdmX PPI: 16.6; SKKanGAS inh: -4.4; CSC inhib: -5.2; Beta apoptosis: 6.3; T cruzi repl: 0.7

Results for Cc1ccc(C2CC(c3cccc(Cl)c3)n3nc(N)nc3N2)cc1 (stereo not given) ?
L major viab: 49.4; Mdm2 MdmX PPI: -11.5; SKKanGAS inh: 3.6; CSC inhib: -32.0; Beta apoptosis: -0.8; T cruzi repl: 17.5

How did CN1CCN(c2nc(-c3ccc(Cl)c(Cl)c3)nc3ccccc23)CC1 do in these assays?
Mdm2 MdmX PPI: 8.8; SKKanGAS inh: 6.7; CSC inhib: 27.6; Beta apoptosis: 4.0; T cruzi repl: 34.8

How did Cc1ccc(NCC(=O)Nc2cccc(S(=O)(=O)N(C)C)c2)c(Cl)c1 do in these assays?
L major viab: 75.5*; Mdm2 MdmX PPI: 7.8; SKKanGAS inh: -1.4; CSC inhib: -4.7; Beta apoptosis: 0.2; T cruzi repl: -2.2

Bioassay records (PubChem)
